Assay results pooled from the literature.
ADRA1A: Alpha-1A adrenergic receptor (ADRA1A, Homo sapiens, UniProt P35348)
SQLE: Squalene monooxygenase (SQLE, Homo sapiens, UniProt Q14534)

Compound	target	effect on	mode	method	measurement	result
Cc1cc(Oc2ncccc2CN2CCN(C(c3ccccc3)c3ccccc3)CC2)ccc1-c1c(C)c(=O)[nH]c(=O)n1C	ADRA1A	ligand displacement	–	radioligand	Ki	0.885 µM
O=C(O)[C@H]1O[C@@H](Oc2cc3oc(-c4ccccc4)cc(=O)c3c(O)c2O)[C@H](O)[C@@H](O)[C@@H]1O	SQLE	enzyme activity	inhibitor	–	Ki	1.75 µM
Cc1cc2nc3c(=O)[nH]c(=O)nc-3n(C[C@H](O)[C@H](O)[C@H](O)COP(=O)(O)OP(=O)(O)OC[C@H]3O[C@@H](n4cnc5c(N)ncnc54)[C@H](O)[C@@H]3O)c2cc1C	Dihydrolipoyl dehydrogenase, mitochondrial (DLD, Homo sapiens, UniProt P09622)	binding	–	SPR	Kd	1.27 µM
O=C[C@H](O)[C@@H](O)[C@H](O)[C@H](O)COP(=O)(O)O	Hexokinase HKDC1 (Homo sapiens, UniProt Q2TB90)	enzyme activity	inhibitor	absorbance	Ki	> 1000 µM
Nc1ccn(C[C@@H](CO)OCP(=O)(O)O)c(=O)n1	Solute carrier family 22 member 6 (SLC22A6, Homo sapiens, UniProt Q4U2R8, S231A)	transporter uptake	inhibitor	fluorescence	IC50	344 µM
NC(=O)c1ccc[n+]([C@@H]2O[C@H](COP(=O)([O-])OP(=O)(O)OC[C@H]3O[C@@H](n4cnc5c(N)ncnc54)[C@H](O)[C@@H]3O)[C@@H](O)[C@H]2O)c1	Dihydrolipoyl dehydrogenase, mitochondrial (DLD, Homo sapiens, UniProt P09622, K430Q)	binding	–	SPR	Kd	1.14 µM
CC(C)C[C@H](NC(=O)[C@H](Cc1ccccc1)NC(=O)c1cnccn1)B(O)O	ATP-dependent Clp protease proteolytic subunit, mitochondrial (CLPP, Homo sapiens, UniProt Q16740)	binding	–	–	Kd	45 µM
Cc1ccc(N2CCN(Cc3cccnc3Oc3ccc(-c4c(C)c(=O)[nH]c(=O)n4C)c(C)c3)CC2)cc1C	ADRA1A	ligand displacement	–	radioligand	Ki	3.42 µM
CN(C)C(=O)c1cc2cnc(Nc3ccc(C(=O)NCCCCCCOc4cccc5c4C(=O)N(C4CCC(=O)NC4=O)C5=O)cc3)nc2n1C1CCCC1 (centres unmarked)	High affinity nerve growth factor receptor (NTRK1, Homo sapiens, UniProt P04629)	binding	–	competition with immobilised ligand	Kd	< 0.2 µM
CC(=O)c1ccc2c(c1)N(CCCN1CCC(CCO)CC1)c1ccccc1S2	SQLE	enzyme activity	inhibitor	–	Ki	0.68 µM
Cc1cc(Oc2ncccc2CN2CCN(c3ccccc3C#N)CC2)ccc1-c1c(C)c(=O)[nH]c(=O)n1C	ADRA1A	ligand displacement	–	radioligand	Ki	1.21 µM
